{"source": "paper PMC4474499", "about": "(Science Advances, 2015)", "molecules": {"B1": {"name": "human TLR1 protein, purified extracellular domain (receptor, UniProt Q15399 25-580, looked up)", "chain": "SEFLVDRSKNGLIHVPKDLSQKTTILNISQNYISELWTSDILSLSKLRILIISHNRIQYLDISVFKFNQELEYLDLSHNKLVKISCHPTVNLKHLDLSFNAFDALPICKEFGNMSQLKFLGLSTTHLEKSSVLPIAHLNISKVLLVLGETYGEKEDPEGLQDFNTESLHIVFPTNKEFHFILDVSVKTVANLELSNIKCVLEDNKCSYFLSILAKLQTNPKLSNLTLNNIETTWNSFIRILQLVWHTTVWYFSISNVKLQGQLDFRDFDYSGTSLKALSIHQVVSDVFGFPQSYIYEIFSNMNIKNFTVSGTRMVHMLCPSKISPFLHLDFSNNLLTDTVFENCGHLTELETLILQMNQLKELSKIAEMTTQMKSLQQLDISQNSVSYDEKKGDCSWTKSLLSLNMSSNILTDTIFRCLPPRIKVLDLHSNKIKSIPKQVVKLEALQELNVAFNSLTDLPGCGSFSSLSVLIIDHNSVSHPSADFFQSCQKMRSIKAGDNPFQCTCELGEFVKNIDQVSSEVLEGWPDSYKCDYPESYRGTLLKDFHMSELSCNIT"}}, "key": {"human TLR2": {"target": "human TLR2 (Homo sapiens, UniProt O60603+Q15399)", "sequence (O60603 21-784)": "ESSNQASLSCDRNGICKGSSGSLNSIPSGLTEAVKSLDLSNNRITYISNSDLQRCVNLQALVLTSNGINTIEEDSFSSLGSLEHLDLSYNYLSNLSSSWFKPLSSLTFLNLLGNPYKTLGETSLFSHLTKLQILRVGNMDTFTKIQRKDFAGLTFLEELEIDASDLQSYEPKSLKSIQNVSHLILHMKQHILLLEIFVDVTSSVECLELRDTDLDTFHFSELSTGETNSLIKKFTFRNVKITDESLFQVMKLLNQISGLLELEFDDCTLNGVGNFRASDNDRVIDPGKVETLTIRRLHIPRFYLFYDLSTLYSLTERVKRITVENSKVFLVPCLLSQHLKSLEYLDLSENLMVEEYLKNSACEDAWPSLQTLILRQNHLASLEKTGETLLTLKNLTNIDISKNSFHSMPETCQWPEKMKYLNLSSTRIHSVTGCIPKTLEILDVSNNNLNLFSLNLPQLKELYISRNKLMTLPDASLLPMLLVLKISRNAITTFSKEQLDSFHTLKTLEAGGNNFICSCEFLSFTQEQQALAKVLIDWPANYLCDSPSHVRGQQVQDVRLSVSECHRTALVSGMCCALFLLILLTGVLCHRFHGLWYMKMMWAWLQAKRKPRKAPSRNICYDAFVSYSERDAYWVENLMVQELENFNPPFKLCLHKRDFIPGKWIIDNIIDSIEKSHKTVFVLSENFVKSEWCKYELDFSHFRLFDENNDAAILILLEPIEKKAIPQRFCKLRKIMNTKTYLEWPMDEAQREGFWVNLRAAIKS", "sequence (Q15399 25-786)": "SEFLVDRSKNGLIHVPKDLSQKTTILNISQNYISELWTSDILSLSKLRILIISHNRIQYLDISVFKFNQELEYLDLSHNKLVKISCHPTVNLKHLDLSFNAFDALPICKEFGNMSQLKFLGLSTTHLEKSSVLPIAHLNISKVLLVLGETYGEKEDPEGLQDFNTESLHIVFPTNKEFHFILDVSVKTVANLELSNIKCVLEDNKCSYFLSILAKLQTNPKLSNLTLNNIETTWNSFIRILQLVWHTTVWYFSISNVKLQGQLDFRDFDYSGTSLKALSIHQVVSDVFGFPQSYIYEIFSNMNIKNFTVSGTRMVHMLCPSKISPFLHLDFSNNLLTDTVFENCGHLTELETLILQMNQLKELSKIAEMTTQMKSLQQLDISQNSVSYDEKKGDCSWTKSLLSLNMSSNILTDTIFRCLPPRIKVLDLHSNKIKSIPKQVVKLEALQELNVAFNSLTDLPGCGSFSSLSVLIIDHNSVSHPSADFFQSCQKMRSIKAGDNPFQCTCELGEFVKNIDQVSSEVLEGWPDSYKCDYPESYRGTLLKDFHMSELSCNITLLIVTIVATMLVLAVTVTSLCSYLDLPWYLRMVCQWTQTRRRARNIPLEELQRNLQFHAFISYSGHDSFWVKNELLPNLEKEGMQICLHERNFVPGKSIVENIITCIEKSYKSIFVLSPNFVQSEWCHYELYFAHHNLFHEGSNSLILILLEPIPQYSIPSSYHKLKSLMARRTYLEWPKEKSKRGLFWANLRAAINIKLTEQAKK", "assay": "SEAP reporter gene detection assay in HEK-Blue hTLR2 cells", "type": "cell-based", "in_short": "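HEK-Blue hTLR2 cells (SEAP reporter), 4 × 10^4/well, grown 24 h. Then 24 h in Opti-MEM/0.5% FBS with compounds at 0–50 μM or 0–100 μM. Pam3CSK4 (0–66 nM) used as reference agonist. Supernatant heat-treated 30 min at 65°C, cooled, mixed with SEAP buffer and CSPD substrate; luminescence read after 20 min.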"}, "TLR1/2 complex": {"target": "TLR1/2 complex (Homo sapiens, UniProt O60603+Q15399)", "sequence (O60603 21-588 limits assumed, one chain of several)": "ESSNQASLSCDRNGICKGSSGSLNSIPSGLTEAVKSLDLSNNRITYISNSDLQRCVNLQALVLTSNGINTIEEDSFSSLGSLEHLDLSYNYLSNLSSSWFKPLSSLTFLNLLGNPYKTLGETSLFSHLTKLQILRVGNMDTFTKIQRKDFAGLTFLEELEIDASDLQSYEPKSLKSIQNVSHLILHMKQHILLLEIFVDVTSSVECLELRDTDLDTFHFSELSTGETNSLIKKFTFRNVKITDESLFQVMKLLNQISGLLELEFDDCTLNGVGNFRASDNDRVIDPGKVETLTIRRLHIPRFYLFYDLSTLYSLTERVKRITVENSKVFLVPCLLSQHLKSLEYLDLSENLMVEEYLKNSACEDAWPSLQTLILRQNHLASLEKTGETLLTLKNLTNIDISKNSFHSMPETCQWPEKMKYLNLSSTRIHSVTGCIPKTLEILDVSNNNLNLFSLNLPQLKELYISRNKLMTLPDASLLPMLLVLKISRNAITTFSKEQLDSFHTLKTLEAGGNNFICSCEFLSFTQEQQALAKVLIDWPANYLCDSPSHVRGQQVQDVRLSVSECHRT", "assay": "Fluorescence anisotropy competition with Rho-Pam3", "type": "binding", "conditions": "up to 10 μM", "in_short": "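Equal amounts of TLR1 and TLR2 (4 μl each of 10 μM stocks) added to Rho-Pam3CSK4 in PBS pH 7.4 and held 30 min. Serial test-compound concentrations then incubated with the complex 30 min at RT. Fluorescence anisotropy read at 25°C (ex 549/em 566 nm). An analog served as negative control; IC50 derived from the titration.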"}, "NF-κB [1]": {"test_system": "NF-κB", "assay": "U937 NF-κB–GFP reporter assay", "type": "cell-based, human", "conditions": "20 μM (GA even up to 100 μM), U937 cells"}, "Raw 264.7 cells [2]": {"test_system": "Raw 264.7 cells", "assay": "In vitro NO activation assay for Raw 264.7 cells", "type": "cell-based, mouse", "conditions": "Raw 264.7 macrophage cells, 1 µM CU-T12-9", "in_short": "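RAW 264.7 cells, 80,000/well, grown 24 h. Non-adherent cells removed; medium changed to unsupplemented RPMI 1640. Treated 24 h with test compound, or 66 nM (100 ng/ml) Pam3CSK4 as control. Supernatant reacted 15 min in the dark with 2,3-diaminonaphthalene in HCl, quenched with NaOH. Fluorescence read at ex 365/em 450 nm; nitrite calculated from a standard curve.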"}, "NF-κB [3]": {"test_system": "NF-κB", "assay": "Triptolide inhibition of CU-T12-9–induced SEAP signaling in HEK-Blue hTLR2 cells", "type": "cell-based, human"}, "Raw 264.7 cells [4]": {"test_system": "Raw 264.7 cells", "assay": "Quantitative RT-PCR of mRNA levels in Raw 264.7 macrophage cells", "type": "cell-based, mouse", "in_short": "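RAW 264.7 cells, 1 × 10^6/well, grown 24 h, then given fresh RPMI 1640. Exposed to test compound, or 33 nM (50 ng/ml) Pam3CSK4, for 0, 2, 8 or 24 h. Cells washed in cold PBS and frozen. Total RNA extracted (RNeasy) for qRT-PCR. Fold change calculated by ΔΔCt versus DMSO-treated cells, means ± SD.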"}, "hTLR1 and hTLR2": {"target": "hTLR1 and hTLR2 (Homo sapiens, UniProt O60603+Q15399)", "sequence (O60603 21-588 limits assumed, one chain of several)": "as above", "assay": "SEC-LS assay of TLR1/2 heterodimer formation", "type": "biochemical", "conditions": "CU-T12-9 0 to 40 μM or Pam3CSK4 260 nM (400 ng/ml)", "in_short": "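Human TLR2 in PBS pH 7.4 preincubated 2 h at RT with test compound or Pam3CSK4. Equimolar hTLR1 then added (final about 10 μM each) for 2 h at 37°C. Both proteins were baculovirus/insect-cell products. Samples filtered (0.1 μm) and run on size-exclusion column in PBS at 1 ml/min. Detection by in-line multi-angle light scattering, refractive index and UV.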"}, "[5]": {"target": "B1", "assay": "fluorescence polarisation"}, "[6]": {"target": "human TLR2 protein, purified extracellular domain (human, UniProt O60603 21-588)", "sequence (O60603 21-588)": "as the sequence (O60603 21-588 limits assumed, one chain of several) above", "assay": "fluorescence polarisation"}, "[7]": {"target": "TLR1/TLR2 complex (equimolar mixture of purified hTLR1 and hTLR2) (human, UniProt Q15399 25-580; O60603 21-588)", "sequence (O60603 21-588, chain 2 of 2, one chain of several)": "as the sequence (O60603 21-588 limits assumed, one chain of several) above", "assay": "fluorescence polarisation"}, "SEC-MALS": {"target": "the molecule itself", "assay": "SEC-MALS"}}, "note": "“Also recorded” adds a separate entry of the source. Non-standard residues stand in square brackets, D forms with d. No end group written: not given here. Pam3Cys = Cys carrying the Pam3 acyl chains of Pam3CSK4"}
{"molecule": "CNc1ccc([N+](=O)[O-])cc1-n1cnc(-c2cccc([N+](=O)[O-])c2)c1", "note": "[Compound 10]", "values": [{"measurement": "SEAP agonist activity (in words)", "setting": "human TLR2; HEK-Blue hTLR2 cells, nitro group switched from R3 to R4", "value": "completely abolished activity"}]}
{"molecule": "CNc1ccc([N+](=O)[O-])cc1-n1cnc(-c2ccc(C#N)cc2)c1", "note": "[Compound 11]", "values": [{"measurement": "increase in potency relative to GA (factor)", "setting": "human TLR2; replacement of –NO2 at R3", "value": 10}]}
{"molecule": "CNc1ccc([N+](=O)[O-])cc1-n1cnc(-c2ccc(C(=O)O)cc2)c1", "note": "[Compound 19]", "values": [{"measurement": "SEAP activity at 100 μM", "setting": "human TLR2; 100 μM, HEK-Blue hTLR2 cells", "value": "inactive"}]}
{"molecule": "CNc1ccc(C(F)(F)F)cc1-n1cnc(-c2ccc(C(F)(F)F)cc2)c1", "note": "[Compound 20]", "values": [{"measurement": "decrease in potency compared with CU-T12-9", "setting": "human TLR2; –CF3 at R1", "value": "four times"}]}
{"molecule": "CNc1ccc(C(=O)O)cc1-n1cnc(-c2ccc(C(F)(F)F)cc2)c1", "note": "[Compound T12-29]", "values": [{"measurement": "inhibition of Rho-Pam3 binding to TLR1/TLR2", "setting": "TLR1/2 complex", "value": "no competitive binding; also recorded: negligible inhibition"}]}
{"molecule": "CNc1ccc([N+](=O)[O-])cc1-n1cnc(-c2ccc([N+](=O)[O-])cc2)c1", "note": "[GA, N-methyl-4-nitro-2-(4-(4-nitrophenyl)-1H-imidazol-1-yl)aniline, reference compound]", "values": [{"measurement": "NF-κB activation", "setting": "NF-κB [1]", "value": "much lower NF-κB activation"}]}
{"molecule": "CCOC(=O)C1=CCCC[C@H]1S(=O)(=O)Nc1ccc(F)cc1Cl", "note": "[TAK-242, reference compound]", "values": [{"measurement": "inhibition of CU-T12-9 induced NO activation", "setting": "Raw 264.7 cells [2]", "value": "could not be influenced"}]}
{"molecule": "CC(C)[C@]12O[C@H]1[C@@H]1O[C@]13[C@]1(O[C@H]1C[C@H]1C4=C(CC[C@@]13C)C(=O)OC4)[C@@H]2O", "note": "[Triptolide]", "values": [{"measurement": "inhibition of CU-T12-9–induced SEAP signaling", "setting": "NF-κB [3]", "value": "efficiently inhibit"}]}
{"molecule": "Pam3CSK4 [reference compound]", "values": [{"measurement": "time of highest TLR2 mRNA expression", "setting": "Raw 264.7 cells [4]; 1 μM CU-T12-9 or 33 nM (50 ng/ml) Pam3CSK4, measured at 2, 8, 24 hours", "value": 2, "unit": "h"}, {"measurement": "TNF mRNA expression", "setting": "Raw 264.7 cells [4]; over time, maximal expression after 8 hours", "value": "increased"}, {"measurement": "iNOS mRNA expression", "setting": "Raw 264.7 cells [4]; over time, peaked at 24 hours", "value": "increased"}, {"measurement": "TLR1/2 heterodimer formation", "setting": "hTLR1 and hTLR2", "value": "promoted TLR1/2 heterodimerization"}]}
{"molecule": "[Pam3Cys]SKKKK (also: rhodamine label, site not given here)", "note": "[rhodamine-labeled Pam3CSK4]", "values": [{"measurement": "Kd", "setting": "[5]", "value": "41.6 ± 2.36", "unit": "nM"}, {"measurement": "Kd", "setting": "[6]", "value": "125 ± 3.43", "unit": "nM"}, {"measurement": "Kd", "setting": "[7]", "value": "35 ± 1.98", "unit": "nM"}]}
{"molecule": "B1", "values": [{"measurement": "stoichiometry N", "setting": "SEC-MALS", "value": 2}]}
